The full list was thinned out, with hits kept by preference.
XiGFP reactiv: activators of inactive X chromosome reactivation, primary screen, imaging, XiGFP fibroblasts, GFP high-content imaging, set 2; XiGFP mouse fibroblasts, % GFP-positive cells imaging, 3 d; cells co-treated with 5-aza-dC sensitizer; scaled so ellipticine positive control = 100%; AID 743238, 2013; 0.055% of 360,000 active; activation, % at 7.58 µM;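 active = mean normalized replicate activation at least 10% and every replicate at or above 10%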
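System: SV40-immortalized XiGFP fibroblast cells, line 68-5-11 / Incubation: 3-day compound exposure, then 15 min fixation at room temperature / Compound: single concentration per compound, delivered by pin transfer / Buffer or medium: DMEM plus 5-aza-dC sensitizer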
Myeloid diff MLP: induction of myeloid progenitor differentiation, primary screen, cell-based, flow cytometry, MLPCN library; calls only at 10 µM; 1% of 360,000 active; AID 624256, 2012; ER-HoxA9 myeloid progenitors, lysozyme-GFP differentiation;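 active = normalized GFP-positive differentiation at or above the plate's own cutoff, the solvent-only control mean plus 3 SD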;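 also: cells exposed to compound for four days before flow analysis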
ABCB6 inh 2: ABCB6 transporter inhibitors, primary screen, K562-ABCB6 cells, flow cytometry, MLPCN library | ATP-binding cassette sub-family B member 6 (Homo sapiens), Q9NP58 | K562-ABCB6 porphyrin accumulation, 1 h; active compounds read low | fluorescence ratio to DMSO, % at 10 µM | 0.19% of 360,000 active | AID 602162, 2011;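 active = fluorescence ratio to DMSO below 75%, the collection mean minus 3 SD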;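 also: signal is porphyrin accumulated inside mitochondria; lower ratio means ABCB6 inhibition with less porphyrin fluorescence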
Target sequence (Q9NP58 whole entry, looked up): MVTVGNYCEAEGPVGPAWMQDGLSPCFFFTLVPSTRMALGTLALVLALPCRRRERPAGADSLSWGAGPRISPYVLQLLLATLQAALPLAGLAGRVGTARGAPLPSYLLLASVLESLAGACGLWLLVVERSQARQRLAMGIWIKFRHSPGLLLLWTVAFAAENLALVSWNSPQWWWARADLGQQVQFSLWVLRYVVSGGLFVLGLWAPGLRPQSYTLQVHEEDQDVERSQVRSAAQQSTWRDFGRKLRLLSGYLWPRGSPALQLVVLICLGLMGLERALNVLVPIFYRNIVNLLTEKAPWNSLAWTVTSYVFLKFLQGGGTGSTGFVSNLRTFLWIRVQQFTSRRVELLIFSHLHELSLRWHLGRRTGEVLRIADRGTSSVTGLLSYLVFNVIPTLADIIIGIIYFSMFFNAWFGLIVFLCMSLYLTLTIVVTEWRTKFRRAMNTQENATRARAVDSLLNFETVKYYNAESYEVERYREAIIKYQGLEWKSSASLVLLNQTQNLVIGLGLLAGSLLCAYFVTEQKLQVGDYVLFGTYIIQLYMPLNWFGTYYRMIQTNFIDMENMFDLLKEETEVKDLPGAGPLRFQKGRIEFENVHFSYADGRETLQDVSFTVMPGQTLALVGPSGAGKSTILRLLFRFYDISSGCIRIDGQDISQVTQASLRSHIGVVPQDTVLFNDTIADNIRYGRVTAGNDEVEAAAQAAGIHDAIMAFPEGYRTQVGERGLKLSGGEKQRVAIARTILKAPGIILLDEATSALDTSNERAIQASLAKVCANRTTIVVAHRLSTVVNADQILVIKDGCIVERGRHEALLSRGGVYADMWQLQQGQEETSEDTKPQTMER
Myeloid diff: inducers of myeloid progenitor differentiation, confirmation, cell-based, GFP/Mac1 flow cytometry, cherry pick 01. shares compounds with Myeloid diff MLP. ER-HoxA9 myeloid progenitors, GFP/Mac1 double-positive flow. calls only. 2% of 2,300 active;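 active = share of green or green-and-red cells above 9 and 9% in run 1 or 4 and 3% in run 2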
GFP autofluor: compound fluorescence in myeloid differentiation counter-screen. fluorescence response, % (test concentration not listed). shares compounds with Myeloid diff MLP. ER-HoxA9 myeloid progenitors, no estrogen, GFP autofluorescence flow cytometry; vehicle wells 0%, positive control 100%. 7.4% of 2,300 active. AID 651707;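 active = over 5% cells positive for green fluorescent reporter, or over 2% positive for both it and APC stain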
Calls only; . = inactive; / = no result shown; + = active, no number.

SMILES | XiGFP reactiv | Myeloid diff MLP | ABCB6 inh 2 | Myeloid diff | GFP autofluor
CCN1C(=O)/C(=C/C=C2/SCCN2C)SC1=S | / | . | . | / | /
COc1cccc(-c2csc(N3CCN(C(=O)Nc4ccc(Cl)cc4)CC3)n2)c1 | . | . | . | / | /
CO/N=C\CC(=O)Nc1ccc(F)cc1 | / | . | . | / | /
COc1ccc(-c2nn(C)c(=O)c3ccccc23)cc1NC(=O)Cn1nc(C)c2ccccc2c1=O | / | + | . | . | .
CN(C)S(=O)(=O)Oc1ccsc1C(=O)Nc1cccc(Cl)c1Cl | / | . | . | . | .
CC(C)NC(=O)Nc1ccc2c(c1)C(=O)N([C@@H](C)CO)C[C@@H](C)[C@H](CN(C)Cc1ccncc1)O2 | . | / | / | / | /
COc1cccc(-c2ccc([C@H]3[C@@H](C#N)N(C(=O)Cc4ccncc4)[C@@H]3CO)cc2)c1 | . | / | / | / | /
Cc1cc(C)c(NN=c2c(=O)c3ccccc3c2=O)c(C)c1 | / | + | . | . | .
Cc1noc(C)c1NC(=O)N(C)C[C@H]1Oc2ncc(C#CC3CCCCC3)cc2C(=O)N([C@@H](C)CO)C[C@H]1C | . | / | / | / | /
Cc1ccc(-c2ccc3c(c2)O[C@H](CN(C)C(=O)C2CCCCC2)[C@@H](C)CN([C@@H](C)CO)S3(=O)=O)cc1 | . | / | / | / | /
Cc1nc2c(C(=O)O)cnn2c(C)c1Cc1ccccc1F | / | . | . | / | /
COc1ccc(CN(C)C[C@@H]2OCCCC[C@@H](C)Oc3ccc(NC(=O)Nc4ccccc4)cc3C(=O)N([C@H](C)CO)C[C@@H]2C)cc1 | . | / | / | / | /
Cc1cc(C(C)(C)C)oc1C(=O)N(CC(=O)NC1CCCC1)Cc1ccccc1 | / | . | . | / | /
COc1ccccc1CNCC(O)(c1ccc(F)cc1)c1ccc(F)cc1 | . | . | . | / | /
COc1cccc(C(=O)COC(=O)C(C)N2C(=O)c3ccccc3C2=O)c1 (stereo not given) | / | . | . | . | .
Cc1ccc(S(=O)(=O)N/N=C\C=C\c2ccccc2)cc1 | / | / | . | . | .
COc1ccccc1NC(=O)N1CC(=O)N2[C@H](C1)[C@H](c1ccc(C#CC3CC3)cc1)[C@@H]2CO | . | / | / | / | /
C[C@H]1CN([C@@H](C)CO)S(=O)(=O)c2ccc(C#CC(C)(C)O)cc2O[C@@H]1CN(C)Cc1ccncc1 | . | / | / | / | /
CCc1c(N)nc(N)nc1Nc1ccc(C)c(C)c1 | . | . | . | . | .
CCOc1ccc(C(=O)CCC(=O)NNC(=O)c2ccncc2)cc1 | . | . | . | / | /
COc1ccc(Cc2nnc(NC(=O)C3CCCO3)s2)cc1 (stereo not given) | / | . | . | / | /
O=[N+]([O-])c1cccc(/C(=N/N=C/c2ccccc2Br)C23CN4CN(CN(C4)C2)C3)c1 | / | + | . | . | .
CC(=O)c1ccc(N2Cc3ccccc3/C2=N\C(=O)Nc2ccc(Cl)cc2)cc1 | . | . | . | . | .
COc1cc2[nH]c(=O)n(CCCC(=O)N3CC=C(c4ccccc4)CC3)c(=O)c2cc1OC | / | + | . | . | .
COc1ccc(CCCNC(=O)C2(C)Cc3c(-c4ccc5c(c4)OCO5)ccnc3O2)cc1 (stereo not given) | . | . | . | / | /
SMILES | XiGFP reactiv | Myeloid diff MLP | ABCB6 inh 2 | Myeloid diff | GFP autofluor
COc1ccc(/C=C/C(O)=C2/C(=O)N(C)C3(C)CC2c2ccccc2O3)cc1 (stereo not given) | / | + | . | + | .
CC(C)[C@H](NS(=O)(=O)c1ccccc1)C(=O)OCC(=O)N1N=C(c2ccc(Cl)cc2)CC1c1ccco1 (stereo not given in full) | . | . | . | . | .
O=C(CN1C(=O)c2cccc3cccc1c23)N1CCN(c2ccccc2)CC1 | / | . | . | / | /
Cc1nc2nc(-c3ccco3)[nH]n2c(=O)c1C | / | . | . | . | .
COc1ccccc1N1CCN(CC(O)c2c(C)[nH]c3ccccc23)CC1 (stereo not given) | . | . | . | / | /
C[C@@H]1CN([C@@H](C)CO)C(=O)c2cc(C#CCc3ccccc3)cnc2O[C@H]1CN(C)C(=O)C1CCC1 | . | / | / | / | /
C[C@H]1CN([C@@H](C)CO)C(=O)c2cc(C3=CCCCC3)cnc2O[C@H]1CN(C)C(=O)c1cccnc1 | . | / | / | / | /
CCNc1cc2n(c(=O)n1)CCc1cc(OC)c(OC)cc1-2 | / | . | . | / | /
COC(=O)c1c(NC(=O)c2ccco2)sc2c1CCN(C(C)C)C2 | . | . | . | / | /
Clc1ccc2nc(-c3ccc4c(c3)OCO4)cn2c1 | . | . | . | . | .
COc1cc(CNCCc2c[nH]c3ccccc23)ccc1OCc1ccc(F)cc1 | / | . | . | . | .
O=c1cc(CO)oc(CN2CCN(c3cccc(C(F)(F)F)c3)CC2)c1O | / | . | . | / | /
COc1ccccc1-c1cnc2c(c1)C(=O)N([C@@H](C)CO)C[C@@H](C)[C@H](CN(C)Cc1cncnc1)O2 | . | / | / | / | /
CC(C)(C)c1ccc(S(=O)(=O)NC(=O)C2(C)CCN2C(=O)C2(c3ccccc3)CC2)cc1 (stereo not given) | . | . | . | / | /
O=C(NC1CCCC1)[C@H]1[C@H](CO)[C@H]2Cn3c(ccc(-c4cccnc4)c3=O)[C@H]2N1CC1CC1 | . | / | / | / | /
C[C@@H]1CN([C@H](C)CO)S(=O)(=O)c2ccc(/C=C/c3ccccc3)cc2O[C@H]1CN(C)C(=O)c1ccncc1 | . | / | / | / | /
C[C@@H]1CCCCO[C@H](CN(C)Cc2ccccc2)[C@H](C)CN([C@H](C)CO)C(=O)c2cc(NS(C)(=O)=O)ccc2O1 | . | / | / | / | /
COc1ccc2c3c(n(C)c2c1)[C@H](CO)N(Cc1cccnc1)CC31CCN(C(=O)NC(C)C)CC1 | . | / | / | / | /
COc1ccc(Cc2nnc(NC(=O)C3CCCO3)s2)cc1OC (stereo not given) | / | + | . | . | .
CC(=O)N1CCN(C(=O)CCc2nc3ccccc3c(=O)[nH]2)CC1 | / | + | . | . | .
COc1ccccc1COc1cccn2c(N(C)C(=O)CCC3CCCC3)c(C)nc12 | . | + | . | . | .
NC(=O)c1ccc(N2CCN(c3ccccc3F)CC2)c([N+](=O)[O-])c1 | . | . | . | . | .
C[C@@H]1CCCCO[C@H](CN(C)C(=O)Nc2ccccc2)[C@@H](C)CN([C@H](C)CO)C(=O)c2cc(NS(=O)(=O)c3ccccc3)ccc2O1 | . | / | / | / | /
C[C@@H]1CN([C@@H](C)CO)C(=O)c2cc(-c3ccccc3F)cnc2O[C@@H]1CN(C)Cc1ccccc1 | . | / | / | / | /
CC(C)(C)NC(=O)C(c1ccc(-c2ccccc2)cc1)N(C[C@H]1CC[C@@H]([C@@H]2CC[C@H](CO)O2)O1)C(=O)c1ccc(C(C)(C)C)cc1 (stereo not given in full) | . | . | . | . | .
CC1CCN(C(=O)CCNS(=O)(=O)c2ccc3c(c2)oc(=O)n3C)CC1 | . | . | . | / | /
Cc1noc(C)c1NC(=O)Nc1cccc2c1O[C@@H](CN(C)S(=O)(=O)c1ccccc1)[C@H](C)CN([C@@H](C)CO)C2=O | . | / | / | / | /

Screens from PubChem BioAssay.
